Sampled rows, rich in hits. Any-hit rate of the full collection: about 4.2%.
SENP1 inh – human SENP1 catalytic domain inhibitors, primary screen, biochemical, FRET, uHTS | 0.21% of 360,000 active | recombinant SENP1 catalytic domain, CyPet-SUMO1-YPet FRET cleavage | AID 624204, 2012 | inhibition, % at 10 µM;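 active = inhibition at least 30% at 10 µM, raw YFP signal under a set limit, fluorescence ratio 0.5 to 1.5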
Target sequence (Q9P0U3 419-644 limits assumed): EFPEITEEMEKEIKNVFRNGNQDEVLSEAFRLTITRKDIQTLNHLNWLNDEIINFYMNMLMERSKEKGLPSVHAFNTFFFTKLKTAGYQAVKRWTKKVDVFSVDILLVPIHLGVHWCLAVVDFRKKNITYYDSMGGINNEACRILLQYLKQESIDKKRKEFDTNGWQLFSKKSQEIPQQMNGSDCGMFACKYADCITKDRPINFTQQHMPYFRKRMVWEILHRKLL
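Test system: hSENP1 catalytic domain, recombinant; Amount: 20 pM final SENP1 enzyme; Medium: Tris pH 8 buffer plus EDTA, NaCl, BME, BSA, NP40, catalase; Schedule: 50 min enzyme reaction, room temperature, light-protected; Technique: FRET fluorescence in CFP and YFP emission channels; Controls: no-enzyme wells low, DMSO-plus-enzyme wells high control.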
M18AAP inhibitor – PfM18AAP inhibitors, malaria aminopeptidase, primary screen, biochemical, QFRET, recombinant enzyme; H-Glu-NHMec fluorogenic cleavage; AID 1822, 2009; 1.2% of 290,000 active; M18 aspartyl aminopeptidase (Plasmodium falciparum 3D7); inhibition, % at 7.35 µM;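 active = inhibition above the campaign mean inhibition over all tested compounds plus 3 SD, cut at about 28% in these data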
AHR act – AHR activators, primary screen, cell-based, luminescence, luciferase reporter, human; 2.5% of 320,000 active; AHR-responsive luciferase reporter cells; activation, % at 5 µM; AID 2796, 2010; in the data active = activation above about 47%
GAA850 FXN act – FXN promoter activators, primary screen, cell-based, luciferase luminescence, HEK293 lucGAA850 | HEK293 lucGAA850 FXN promoter luciferase reporter, 24 h; percent of 10 µM SAHA response | activation, % at 6 µM | 0.56% of 360,000 active | AID 540364, 2011;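 active = activation above the average of all compounds screened plus 3 SD, cutoff fixed separately per campaign, cut at about 7.5% in these data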
HDAC3 inhib – HDAC3 deacetylase inhibitors, primary screen, biochemical, fluorescence, cell-free homogeneous | recombinant HDAC3, fluorogenic peptide/trypsin coupled | inhibition, % at 8.3 µM | 0.15% of 320,000 active; in the data active = inhibition above about 26%, passing the limit was not always enough; inconclusive = no clear call, values can overlap the other calls
Fh CTSL1 inh – Fasciola hepatica cathepsin L1 inhibitors, primary screen, counter-screen for PFM18AAP inhibitor project, biochemical, QFRET, fluorogenic peptide substrate | 0.49% of 300,000 active | AID 1906, 2009 | inhibition, % at 5.96 µM | recombinant F. hepatica cathepsin L1, Z-Leu-Arg-MCA fluorescence;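 active = inhibition above the mean of all tested compounds plus 3 SD, set per screening campaign, cut at about 17% in these data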
AHR act confirm – AHR activators, confirmation, cell-based, luminescence, luciferase reporter, human; activation, % at 9 µM; human cells, AHR-responsive luciferase reporter; shares compounds with AHR act; 87% of 2,300 active; in the data active = activation above about 49%;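 note: HepG2 hepatoma cells carrying a DRE-driven firefly luciferase reporter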
PXR counter – human PXR activators, counter-screen for AHR activator project, cell-based, luciferase luminescence | shares compounds with AHR act | cell-based PXR reporter | activation, % at 11.6 µM | 88% of 2,300 active | AID 434939, 2010; in the data active = activation above about 11%;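 note: human hepatoma DPX-2 cells expressing full-length human PXR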
Of the large screens only hits and unclear results are named; the others gave an inactive call (follow-up assays come after a bar, where shown).

COc1ccc(-c2ccc3oc(-c4ccc(OC)cc4)c(C#CCCO)c3c2)cc1	none (no result: M18AAP inhibitor)
Cc1c(CN2CCC(n3nccc3NC(=O)C3CC3)CC2)[nH]c2ccccc12	AHR act 85.0 | AHR act confirm 81.5 | PXR counter 43.2
Nc1ncnc2c1ncn2[C@@H]1O[C@H](C(=O)N[C@H]2c3ccccc3C[C@H]2O)[C@@H](O)[C@H]1O	none (no result: M18AAP inhibitor, AHR act, GAA850 FXN act, HDAC3 inhib, Fh CTSL1 inh)
CC(C)NC(=O)COc1ccc(S(=O)(=O)N2CCCC2)cc1	AHR act 87 | AHR act confirm inactive | PXR counter 16
N#Cc1c(-c2cccs2)cc(-c2ccccn2)nc1N	AHR act 80 | AHR act confirm 98 | PXR counter 23
C[C@H]1CCCCO[C@H](CN(C)Cc2ccc(C(=O)O)cc2)[C@@H](C)CN([C@@H](C)CO)C(=O)c2cc(NS(=O)(=O)c3cn(C)cn3)ccc2O1	none (no result: M18AAP inhibitor, AHR act, HDAC3 inhib, Fh CTSL1 inh)
COc1ccc(OC)c2sc(NC(=O)CCS(=O)(=O)c3ccccc3)nc12	AHR act 115 | AHR act confirm 63 | PXR counter 24
COc1c2occc2c(OC)c2c(=O)cc(C)oc12	AHR act 104 | AHR act confirm 77 | PXR counter 13
COc1cc(C)ccc1S(=O)(=O)NC(=O)Cn1nnc(COc2ccc3c(c2)CCCC3)c1C	none (no result: M18AAP inhibitor, AHR act, HDAC3 inhib, Fh CTSL1 inh)
O=C(NC(=S)NC1CCC(O)CC1)c1ccco1 (centres undefined)	none (no result: M18AAP inhibitor, Fh CTSL1 inh)
CCOc1cc2nc(-c3ccc(OC)c(OC)c3)nc(N3CC(C)OC(C)C3)c2cc1OC (centres undefined)	AHR act 83 (no result: SENP1 inh, GAA850 FXN act) | AHR act confirm 96 | PXR counter 16
N=C1S/C(=C\c2ccc(-c3cccc(Cl)c3)o2)C(=O)N1c1nccs1	none
COc1ccccc1-c1noc(-c2ccco2)n1	AHR act 90 (no result: SENP1 inh) | AHR act confirm 120 | PXR counter 17
COc1ccccc1NS(=O)(=O)c1cccc(NC(=O)c2[nH]c(C)c(C(C)=O)c2C)c1	none (no result: HDAC3 inhib)
COc1ccc(/C=C2\SC(=S)N(CCCC(=O)N3CCCCC3CCO)C2=O)cc1 (centres undefined)	none
Cc1cc(C)nc(Nc2ncc(O)n2-c2ccccc2)n1	AHR act 90.0 | AHR act confirm 61.1
O=c1c2ccccc2nc2sc3ccccc3n12	AHR act 113 | AHR act confirm 155 | PXR counter 14
Cc1ccc(NC(=O)CSc2nnnn2-c2ccc3c(c2)OCO3)cc1C	AHR act 159 | AHR act confirm 167 | PXR counter 226
CC1=N/C(=C/c2cc(Br)cc(Br)c2O)C(=O)O1	none
CC(C)c1ccc(NC(=O)c2cccc(NC3=NC4CS(=O)(=O)CC4S3)c2)cc1 (centres undefined)	none
O=c1cc(-c2ccccc2)oc2cccc(O)c12	none (no result: M18AAP inhibitor, AHR act, HDAC3 inhib, Fh CTSL1 inh)
O=C1c2ccccc2C(=O)N1CCCCN(C(=O)c1ccc([N+](=O)[O-])cc1)c1ccc(Cl)cc1	AHR act 90 | AHR act confirm 90 | PXR counter 214
CCn1c(=O)c(CCC(=O)NCC2CCCO2)c(C)c2c(C)nn(-c3ccc(C)cc3)c21 (centres undefined)	none
Cc1ccc(/C=N/NC(=O)CSc2nc3ccccc3n2C)s1	AHR act 108.2 | AHR act confirm 91.9 | PXR counter 52.3
OC1(C#Cc2c(-c3ccsc3)oc3ccc(N4CCOCC4)cc23)CCCCC1	AHR act 111 (no result: M18AAP inhibitor) | AHR act confirm 120 | PXR counter 80
COc1ccccc1NC(=O)C1CCCN(S(=O)(=O)c2ccc(-n3cnnn3)cc2)C1 (centres undefined)	none
CN(C)CCCN1C(=O)c2cccc3cccc(c23)C1=O	AHR act 141 | AHR act confirm 163
FC(F)(F)c1cnc(N/N=C/c2ccncc2)c(Cl)c1	AHR act 93 | AHR act confirm 75 | PXR counter 18
O=Cc1c[nH]c2ccc(OCc3ccccc3)cc12	none (no result: M18AAP inhibitor, Fh CTSL1 inh)

Screening data: PubChem, several laboratories
